Measurements from article PMC10206482 (RSC Advances, 2023).
In brackets after ≈: the same amount, converted by molar mass.

Key:
human hepatoma (Huh-7) = test: MTT antiproliferative assay, Huh-7; type: cell-based; details: Huh-7, read-out: Human hepatoma (Huh-7) IC50
Outline: (§1)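 Colorimetric MTT viability readout, run in parallel on human Huh-7 hepatoma, A549 lung adenocarcinoma and MCF-7 breast cancer cells, and on MDCK canine kidney cells as the non-cancerous model. Test compound at four concentrations (0.1, 1, 10, 100 μM), with Taxol as the positive reference. % viability was plotted against concentration, and IC50 was derived as 50% growth inhibition relative to untreated control.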

[1] = system: lung cell cancer adenocarcinoma (A549); test: MTT antiproliferative assay, A549; type: cell-based; details: Homo sapiens, A549, read-out: Lung cell cancer adenocarcinoma (A549) IC50
Outline: as §1

tubulin = test: Tubulin polymerization assay; type: biochemical; details: for Inhibition (%) of tubulin polymerisation: in vitro tubulin inhibition assay; for IC50: read-out: IC50 tubulin polymerisation; for IC50 / IC50 tubulin polymerisation: as printed in Table 2 and results text
Outline: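 Turbidimetric tubulin polymerization, using tubulin at 4 mg ml⁻¹. Test compound came from a 2 mM DMSO stock, diluted with water to final 0.1, 1, 10 and 100 μM. Polymerization was started by moving the reaction from 4 °C to a pre-warmed 37 °C plate. Absorbance at 340 nm was followed kinetically at 37 °C (0.5 cm pathlength). CA-4 served as reference.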

[2] = system: Michigan Cancer Foundation-7 breast cancer (MCF-7); test: MTT antiproliferative assay, MCF-7; type: cell-based; details: Homo sapiens, MCF7, read-out: Michigan cancer foundation-7 breast cancer (MCF-7) IC50
Outline: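 Human MCF-7 breast cancer cells were exposed to the test compound at 0.1, 1, 10 and 100 μM, with Taxol as positive reference. Viability was read by MTT and plotted as % cell viability against concentration (μM). IC50 is the concentration giving 50% growth inhibition relative to untreated control cells, taken from the dose–response curve.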

[3] = Body weight of tumor-bearing rats during treatment; type: in vivo, Wistar rats; details: 2 mg per kg per week, day 0 to day 42
mammary tumors = test: In vivo DMBA-induced breast cancer model: tumor size and histopathology; design: species or system Wistar rats; details: after treatment, 2 mg per kg per week
(A549) cells = test: Morphological assessment of A549 cells; type: cell-based, human; details: 100 μM, 48 h, compared to untreated control
Outline: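 Living cells were examined by inverted light microscopy for morphology changes, after exposure to test compound. Comparators were an untreated control and a Taxol-treated positive control.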

Row | IC50 (human hepatoma (Huh-7)) [µM] | IC50 [1] [µM] | IC50 (tubulin) [µM] | IC50 [2] [µM] | IC50 tubulin polymerisation (tubulin) [µg/mL] | SMILES | Inhibition (%) of tubulin polymerisation (tubulin) [%] | Effect on rats' body weights [3] | Histopathology of mammary gland (H&E): inflammatory cells infiltrates (mammary tumors) | Morphological assessment of cells ((A549) cells)
1 | 3.88 | 31.6 | 15.6 | 8.87 |  | COc1cc(/C=C2\CN(C(C)=O)CC3=C2OC(N)=C(C#N)C3c2ccc(O)c(OC)c2)ccc1O (stereo not shown) [3a, (E)-6-Acetyl-2-amino-3-cyano-8-(4-hydroxy-3-methoxybenzylidene)-4-(4-hydroxy-3-methoxyphenyl)-5,6,7,8-tetrahydro-4H-pyrano[3,2-c]pyridine] | 79 |  |  | 
2 | 6.54 | 15.5 | 4.03 | 6.13 | 4.03 (≈ 8 µM) | CCOc1cc(/C=C2\CN(C(C)=O)CC3=C2OC(N)=C(C#N)C3c2ccc(O)c(OCC)c2)ccc1O (stereo not shown) [3b, (E)-6-Acetyl-2-amino-3-cyano-4-(3-ethoxy-4-hydroxy-phenyl)-8-(3-ethoxy-4-hydroxy-benzylidene)-5,6,7,8-tetrahydro-4H-pyrano[3,2-c]pyridine] | 81 | did not have a significant effect | intensity of inflammatory cells infiltrates decreased | apparent cell toxicity
3 | 17.7 | 61.2 |  | 6.38 |  | CC(=O)N1CC2=C(OC(N)=C(C#N)C2c2ccc(Cl)cc2)/C(=C/c2ccc(Cl)cc2)C1 (stereo not shown) [3c, (E)-6-Acetyl-2-amino-3-cyano-8-(4-chlorobenzylidene)-4-(4-chlorophenyl)-5,6,7,8-tetrahydro-4H-pyrano[3,2-c]pyridine] |  |  |  | 
4 | 20.7 |  |  |  |  | CC(=O)N1CC2=C(OC(N)=C(C#N)C2/C=C/c2ccccc2)/C(=C/C=C/c2ccccc2)C1 (stereo not shown) [3d, (E)-6-Acetyl-2-amino-3-cyano-8-((E)-3-phenylallylidene)-4-((E)-styryl)-5,6,7,8-tetrahydro-4H-pyrano[3,2-c]pyridine] |  |  |  | 
5 | 2.48 | 46.9 |  | 8.01 |  | COc1cc(/C=C2\CN(C(C)=O)CC3=C2NC(=S)NC3c2ccc(O)c(OC)c2)ccc1O (stereo not shown) [4a, (E)-6-Acetyl-8-(4-hydroxy-3-methoxybenzylidene)-4-(4-hydroxy-3-methoxyphenyl)-1,3,4,5,7,8-hexahydro-2H-pyrido[4,3-d]pyrimidin-2-thione] |  |  |  | 
6 | 7.27 | 42.3 |  | 16 |  | CCOc1cc(/C=C2\CN(C(C)=O)CC3=C2NC(=S)NC3c2ccc(O)c(OCC)c2)ccc1O (stereo not shown) [4b, (E)-6-Acetyl-8-(3-ethoxy-4-hydroxybenzylidene)-4-(3-ethoxy-4-hydroxyphenyl)-1,3,4,5,7,8-hexahydro-2H-pyrido[4,3-d]pyrimidin-2-thione] |  |  |  | 
7 | 5.47 | 20.3 | 6.06 | 5.27 |  | COc1cc(/C=C2\CN(C(C)=O)CC3C2=NN(c2ccccc2)C3c2ccc(O)c(OC)c2)ccc1O (stereo not shown) [5a, (E)-5-Acetyl-7-(4-hydroxy-3-methoxybenzylidene)-3-(4-hydroxy-3-methoxyphenyl)-2-phenyl-2,3,3a,4,6,7-hexahydro-5H-pyrazolo[4,3-c]pyridine] | 76 |  |  | 
8 | 2.23 | 15.2 | 12.6 | 9.04 |  | CCOc1cc(/C=C2\CN(C(C)=O)CC3C2=NN(c2ccccc2)C3c2ccc(O)c(OCC)c2)ccc1O (stereo not shown) [5b, (E)-5-Acetyl-7-(3-ethoxy-4-hydroxybenzylidene)-3-(3-ethoxy-4-hydroxyphenyl)-2-phenyl-2,3,3a,4,6,7-hexahydro-5H-pyrazolo[4,3-c]pyridine] | 70 |  |  | 
10 | 6.68 | 38.1 |  | 12.3 |  | CC(=O)O[C@H]1C(=O)[C@@]2(C)[C@H]([C@H](OC(=O)c3ccccc3)[C@]3(O)C[C@H](OC(=O)[C@H](O)[C@@H](NC(=O)c4ccccc4)c4ccccc4)C(C)=C1C3(C)C)[C@]1(OC(C)=O)CO[C@@H]1C[C@@H]2O [Taxol, reference compound] |  | did not have a significant effect | intensity of inflammatory cells infiltrates decreased | apparent cell toxicity
